Laboratory results: ChEMBL document CHEMBL4038284, “Synthesis of novel quinoline-based 4,5-dihydro-1H-pyrazoles as potential anticancer, antifungal, antibacterial and antiprotozoal agents” (Eur J Med Chem, 2017)

Tests used:
Assay type in all cases: functional
T47D = assay: Growth inhibition of human T47D cells incubated for 48 hrs by sulforhodamine B assay
In short: (§1)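 NCI-60 panel cells grown in RPMI-1640 with 5% FBS and 2 mM L-glutamine, preincubated 24 h at 37 °C/5% CO2. Time-zero plates were TCA-fixed at compound addition. DMSO stocks were diluted in medium and tested at five final concentrations (100, 10, 1.0, 0.1, 0.01 µM) for 48 h. Cells were TCA-fixed, stained with SRB and read at 515 nm. GI50 = 50% lower net protein increase versus control.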

OVCAR-4 = assay: Growth inhibition of human OVCAR4 cells incubated for 48 hrs by sulforhodamine B assay; details: OVCAR-4, 48 h
In short: (§2)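 Five-dose NCI SRB assay at 100, 10, 1.0, 0.1 and 0.01 μM for 48 h at 37 °C, 5% CO2. Medium was RPMI-1640 with 5% FBS and 2 mM glutamine. Time-zero plates were TCA-fixed at compound addition, A515 read after SRB staining. GI50 was solved from [(Ti−Tz)/(C−Tz)]×100 = 50. Values beyond the tested range are given as > or <.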

SK-MEL-28 = assay: Growth inhibition of human SK-MEL-28 cells incubated for 48 hrs by sulforhodamine B assay; details: SK-MEL-28, 48 h; in short: as §1
Malme-3M = assay: Growth inhibition of human MALME-3M cells incubated for 48 hrs by sulforhodamine B assay; in short: as §2
IGROV-1 = assay: Growth inhibition of human IGROV1 cells incubated for 48 hrs by sulforhodamine B assay; details: IGROV-1, 48 h
In short: (§3)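 NCI 60-line screen. Cells in RPMI-1640 with 5% FBS and 2 mM L-glutamine, preincubated 24 h, then time-zero plates TCA-fixed. Compounds from DMSO stocks given at five final concentrations (100, 10, 1.0, 0.1, 0.01 µM) for 48 h at 37 °C, 5% CO2. Cells fixed with 10% TCA, SRB-stained, read at 515 nm. GI50 is the concentration giving 50% lower net protein increase versus control.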

HCC 2998 = assay: Growth inhibition of human HCC2998 cells incubated for 48 hrs by sulforhodamine B assay; details: HCC 2998, 48 h; in short: as §3
UACC-62 = assay: Growth inhibition of human UACC62 cells incubated for 48 hrs by sulforhodamine B assay; details: UACC-62, 48 h; in short: as §3
NCI-H322M = assay: Growth inhibition of human NCI-H322M cells incubated for 48 hrs by sulforhodamine B assay; in short: as §2
SK-MEL-5 = assay: Growth inhibition of human SK-MEL-5 cells incubated for 48 hrs by sulforhodamine B assay; details: SK-MEL-5, 48 h; in short: as §3
CCRF-CEM = assay: Growth inhibition of human CCRF-CEM cells incubated for 48 hrs by sulforhodamine B assay; in short: as §3
HL-60(TB) = assay: Growth inhibition of human HL-60(TB) cells incubated for 48 hrs by sulforhodamine B assay; details: HL-60, 48 h; in short: as §3
NCI-H226 = assay: Growth inhibition of human NCI-H226 cells incubated for 48 hrs by sulforhodamine B assay; details: NCI-H226, 48 h; in short: as §3
OVCAR-8 = assay: Growth inhibition of human OVCAR8 cells incubated for 48 hrs by sulforhodamine B assay; details: OVCAR-8, 48 h; in short: as §2
KM12 = assay: Growth inhibition of human KM12 cells incubated for 48 hrs by sulforhodamine B assay; details: KM12, 48 h; in short: as §2
UO-31 = assay: Growth inhibition of human UO31 cells incubated for 48 hrs by sulforhodamine B assay; details: UO-31, 48 h; in short: as §1
TK-10 = assay: Growth inhibition of human TK10 cells incubated for 48 hrs by sulforhodamine B assay; details: TK-10, 48 h; in short: as §3
SF-268 = assay: Growth inhibition of human SF268 cells incubated for 48 hrs by sulforhodamine B assay; details: SF-268, 48 h; in short: as §2
SF-539 = assay: Growth inhibition of human SF539 cells incubated for 48 hrs by sulforhodamine B assay; details: SF-539, 48 h; in short: as §1
SK-OV-3 = assay: Growth inhibition of human SKOV3 cells incubated for 48 hrs by sulforhodamine B assay; details: SK-OV-3, 48 h; in short: as §3
HT-29 = assay: Growth inhibition of human HT-29 cells incubated for 48 hrs by sulforhodamine B assay; details: HT-29, 48 h; in short: as §2
RPMI-8226 = assay: Growth inhibition of human RPMI8226 cells incubated for 48 hrs by sulforhodamine B assay; details: RPMI-8226, 48 h; in short: as §3
A498 = assay: Growth inhibition of human A498 cells incubated for 48 hrs by sulforhodamine B assay; details: A498, 48 h; in short: as §3
DU-145 = assay: Growth inhibition of human DU145 cells incubated for 48 hrs by sulforhodamine B assay; details: DU-145, 48 h
In short: (§4)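 NCI five-dose SRB assay (100, 10, 1.0, 0.1, 0.01 µM) with 48 h exposure in RPMI-1640 with 5% FBS and 2 mM L-glutamine. Cells fixed with TCA and stained with SRB, read at 515 nm. GI50 is the concentration where [(Ti−Tz)/(C−Tz)]×100 = 50.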

MDA-MB-231 = assay: Growth inhibition of human MDA-MB-231 cells incubated for 48 hrs by sulforhodamine B assay; details: MDA-MB-231, 48 h; in short: as §2
HCT-116 = assay: Growth inhibition of human HCT116 cells incubated for 48 hrs by sulforhodamine B assay; details: HCT-116, 48 h; in short: as §4
HOP-62 = assay: Growth inhibition of human HOP62 cells incubated for 48 hrs by sulforhodamine B assay; details: HOP-62, 48 h; in short: as §4
786-0 = assay: Growth inhibition of human 786-0 cells incubated for 48 hrs by sulforhodamine B assay; details: 786-0, 48 h; in short: as §4
U-251 = assay: Growth inhibition of human U251 cells incubated for 48 hrs by sulforhodamine B assay; details: U-251, 48 h; in short: as §1
K562 = assay: Growth inhibition of human K562 cells incubated for 48 hrs by sulforhodamine B assay; details: K562, 48 h; in short: as §3
COLO 205 = assay: Growth inhibition of human COLO205 cells incubated for 48 hrs by sulforhodamine B assay; details: COLO 205, 48 h; in short: as §4
[1] = read-out: LC50 (the source's name)

COc1ccc(C2=NN(C=O)C(c3cccc(Nc4ccnc5cc(Cl)ccc45)c3)C2)cc1 (stereo not given)
GI50 (T47D): 1.39 µM
CC50 (T47D; [1]): > 100 µM
GI50 (OVCAR-4): 1.54 µM
CC50 (OVCAR-4; [1]): > 100 µM
GI50 (SK-MEL-28): 8.12 µM
CC50 (SK-MEL-28; [1]): 67.1 µM
GI50 (Malme-3M): 2.04 µM
CC50 (Malme-3M; [1]): > 100 µM
GI50 (IGROV-1): 3.71 µM
CC50 (IGROV-1; [1]): > 100 µM
GI50 (HCC 2998): 11.7 µM
CC50 (HCC 2998; [1]): > 100 µM
GI50 (UACC-62): 2.41 µM
CC50 (UACC-62; [1]): 68.1 µM
GI50 (NCI-H322M): 6.51 µM
CC50 (NCI-H322M; [1]): > 100 µM
GI50 (SK-MEL-5): 0.92 µM
CC50 (SK-MEL-5; [1]): 17.4 µM
GI50 (CCRF-CEM): 2.14 µM
CC50 (CCRF-CEM; [1]): > 100 µM
GI50 (HL-60(TB)): 2.03 µM
CC50 (HL-60(TB); [1]): 33.6 µM
GI50 (NCI-H226): 3.13 µM
CC50 (NCI-H226; [1]): > 100 µM
GI50 (OVCAR-8): 3.29 µM
LC50 (concentration causing 50% net cell kill) (OVCAR-8): > 100 µM
GI50 (KM12): 2.18 µM
CC50 (KM12; [1]): > 100 µM
GI50 (UO-31): 3.25 µM
CC50 (UO-31; [1]): > 100 µM
GI50 (TK-10): 4.24 µM
CC50 (TK-10; [1]): 61.7 µM
GI50 (SF-268): 4.79 µM
CC50 (SF-268; [1]): > 100 µM
GI50 (SF-539): 2.34 µM
CC50 (SF-539; [1]): 39.7 µM
GI50 (SK-OV-3): 3.33 µM
CC50 (SK-OV-3; [1]): > 100 µM
GI50 (HT-29): 1.65 µM
LC50 (HT-29): 67.4 µM
GI50 (RPMI-8226): 1.36 µM
CC50 (RPMI-8226; [1]): > 100 µM
GI50 (A498): 1.35 µM
CC50 (A498; [1]): > 100 µM
GI50 (DU-145): 3.62 µM
CC50 (DU-145; [1]): > 100 µM
GI50 (MDA-MB-231): 4 µM
CC50 (MDA-MB-231; [1]): > 100 µM
GI50 (HCT-116): 1.84 µM
LC50 (concentration killing 50% of cells) (HCT-116): 24.3 µM
GI50 (HOP-62): 2.11 µM
CC50 (HOP-62; [1]): 67.7 µM
GI50 (786-0): 3.43 µM
LC50 (786-0): 79.8 µM
GI50 (U-251): 2.77 µM
CC50 (U-251; [1]): 51.1 µM
GI50 (K562): 0.51 µM
CC50 (K562; [1]): > 100 µM
GI50 (COLO 205): 2.4 µM
CC50 (COLO 205; [1]): 60.6 µM
